Sampled rows, rich in hits. Any-hit rate of the full collection: about 1.9%.
CCR6 antag = CCR6 receptor antagonists, primary screen, cell-based, CHO-K1, luminescence, beta-arrestin, uHTS; inhibition, % at 20 µM; CHO-K1 CCR6 PathHunter beta-arrestin, CCL20-stimulated; 340,000 compounds, 0.49% hits; C-C chemokine receptor type 6 (Homo sapiens), P51684;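 active = compounds whose inhibition of the agonist-driven luminescence signal at 20 µM reaches about 50%, limit read from the data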;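 note: cells stimulated with CCL20 at 14 nM final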
APJ antagonist = antagonists of human apelin receptor APJ, primary screen, CHO-K1 cells, beta-arrestin complementation, luminescence. P35414. inhibition, % at 20 µM. 330,000 compounds, 0.32% hits;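 active = inhibition above about 40% at 20 µM, limit read from the data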;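 note: cells challenged with 10 nM apelin-13 agonist together with compound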
TAG inh = inhibitors of triacylglycerol accumulation, primary screen, cell-based, uHTS, fluorescence, H9c2; H9c2 cells, Nile Red lipid (TAG) fluorescence; cells loaded with 200 µM oleic acid; inhibition, % at 12.5 µM; 230,000 compounds, 0.66% hits; AID 651582, 2012;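 active = pattern-corrected inhibition of lipid staining of at least 50% with the nuclear-stain viability signal not falling by more than 50%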
CXCR6 inh = CXCR6 receptor inhibitors, primary screen, cell-based, beta-arrestin, luminescence, CHO-K1 PathHunter, 1536-well. inhibition, % at 20 µM. C-X-C chemokine receptor type 6 (Homo sapiens), O00574. 360,000 compounds, 0.36% hits; in the data active = inhibition above about 34%, passing the limit was not always enough;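 note: antagonist mode with CXCL16 agonist at 10 nM final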
Target sequence (O00574 whole entry, looked up): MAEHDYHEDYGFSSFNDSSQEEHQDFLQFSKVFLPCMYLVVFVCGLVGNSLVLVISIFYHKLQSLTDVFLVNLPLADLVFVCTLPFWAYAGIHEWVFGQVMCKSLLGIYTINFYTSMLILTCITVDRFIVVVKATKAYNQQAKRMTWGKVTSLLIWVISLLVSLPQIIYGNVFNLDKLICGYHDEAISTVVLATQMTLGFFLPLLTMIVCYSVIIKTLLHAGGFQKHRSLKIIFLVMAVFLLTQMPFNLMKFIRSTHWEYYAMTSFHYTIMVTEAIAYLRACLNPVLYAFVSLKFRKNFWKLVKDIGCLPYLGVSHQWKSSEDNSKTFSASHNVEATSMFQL
EBI2 block = EBI2 receptor antagonists, beta-arrestin recruitment, primary screen, cell-based, luminescence, 7a,25-OHC stimulation, uHTS | G-protein coupled receptor 183 (Homo sapiens), P32249 | 360,000 compounds, 0.81% hits | 7a,25-OHC stimulated | inhibition, % at 5 µM; in the data active = inhibition above about 38%;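 note: enzyme fragment complementation signal reports receptor beta-arrestin coupling in cells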
Target sequence (P32249 whole entry, looked up, the tested form may be a part): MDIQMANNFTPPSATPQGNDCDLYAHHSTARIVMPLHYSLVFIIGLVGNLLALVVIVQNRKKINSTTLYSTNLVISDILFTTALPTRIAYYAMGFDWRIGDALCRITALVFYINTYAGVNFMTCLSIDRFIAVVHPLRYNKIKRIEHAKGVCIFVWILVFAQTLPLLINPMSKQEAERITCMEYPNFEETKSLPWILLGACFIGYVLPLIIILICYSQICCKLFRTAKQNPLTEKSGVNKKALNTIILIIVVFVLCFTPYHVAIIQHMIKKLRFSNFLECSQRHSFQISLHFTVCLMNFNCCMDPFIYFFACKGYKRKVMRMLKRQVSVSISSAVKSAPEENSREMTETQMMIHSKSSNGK
APJ agonist = agonists of human apelin receptor APJ, primary screen, CHO-K1 cells, PathHunter beta-arrestin, luminescence; P35414; 0% DMSO wells, 100% apelin; activation, % at 20 µM; 330,000 compounds, 0.11% hits; AID 2520, 2010;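 active = activation more than six SD over the plate average, tested at 20 µM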
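Test system – PathHunter CHO-K1 APJ (AGTRL-1) beta-arrestin reporter cells · Input – 1000 cells/well · Compound – single test compound dose, 20 µM final, 1% DMSO · Times – compound stimulation 90 min at 25 °C, detection 60 min · Technique – beta-gal luminescence · Read-out basis – APJ–arrestin association signal · Control set – negative DMSO alone, positive Apelin-13 at 10 nM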
EBI2 antag conf = EBI2 antagonist hit retest, beta-arrestin, confirmation, cell-based, single concentration, luminescence, 7a,25-OHC stimulation; inhibition, % at 5 µM; AID 651997, 2013; 7a,25-OHC antagonism; 2,400 compounds, 29% hits; shares compounds with EBI2 block;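 active = inhibition of at least 50%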
EBI2 agonist = EBI2 agonist activity of antagonist hits, confirmation, counter-screen for EBI2 antagonist project, cell-based, single concentration, agonist mode, luminescence. shares compounds with EBI2 block. 2,400 tested, under 10 active. activation, % at 5 µM. AID 652000, 2013. EBI2-expressing cells, 60 min; 0% vehicle, 100% 7α,25-dihydroxycholesterol control;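 active = activation of at least 50%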
bGal counter = E. coli beta-galactosidase enzyme inhibition, confirmation, counter-screen for EBI2 antagonist project, biochemical, luminescence, single concentration; shares compounds with EBI2 block; purified beta-galactosidase, luminescent Galacton Star, 15 min; inhibition, % at 5 µM; 2,400 compounds, 1% hits;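 active = replicate-average signal at least 3 plate SD below neutral wells, shown as high inhibition, flagging enzyme-inhibiting false positives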;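 note: higher means stronger loss of beta-gal luminescence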
Large screens that a line does not name were inactive (follow-up assays come after a bar, where shown).

O=C(c1ccco1)N1CCN(S(=O)(=O)c2cccs2)CC1	none (no result: TAG inh)
CC(C)Nc1nc(Cl)nc(N(C#N)CN2C(=O)c3ccccc3C2=O)n1	EBI2 block 56 (no result: TAG inh) | EBI2 antag conf 53 | EBI2 agonist inactive | bGal counter inactive
CC(=O)Nc1cnc(-c2ccc3c(c2)OCO3)cn1	none (no result: CCR6 antag, APJ antagonist, APJ agonist)
COc1ccc(C(=O)NCC(c2ccccc2)c2ccccc2)cc1S(=O)(=O)N1CCOCC1	none (no result: APJ antagonist, APJ agonist)
Cc1ccc(NC(=O)c2ccc(S(=O)(=O)N3CCC(C)CC3)cc2)cc1	EBI2 block 53.0 (no result: TAG inh) | EBI2 antag conf inactive | EBI2 agonist inactive | bGal counter inactive
COc1ccc(-c2nc3ccccn3c2NCc2ccc3c(c2)OCO3)cc1	none
Cc1ccc(NC(=O)c2ccc3c(c2)C(=O)N(CC2CCCO2)C3=O)cc1C (centres undefined)	EBI2 block 74.3 | EBI2 antag conf 52.2 | EBI2 agonist inactive | bGal counter inactive
CCc1ccc(/C=N/NC(=S)NCCc2ccccc2)cc1	EBI2 block 56.9 (no result: TAG inh) | EBI2 antag conf inactive | EBI2 agonist inactive | bGal counter inactive
O=C(N/N=C/c1cc([N+](=O)[O-])ccc1O)c1cc(-c2ccccc2)nc2ccccc12	none (no result: TAG inh)
CCOC(=O)[C@H](C)N1[C@H](C)[C@H](c2ccccc2)Oc2ccc(Cl)cc2S1(=O)=O	EBI2 block 46.0 (no result: APJ antagonist, APJ agonist) | EBI2 antag conf inactive | EBI2 agonist inactive | bGal counter inactive
CCC(C)c1ccc(NC(=S)Nc2ccc(OC)cc2)cc1 (centres undefined)	EBI2 block 53 (no result: TAG inh) | EBI2 antag conf inactive | EBI2 agonist inactive | bGal counter inactive
COc1ccc(CNc2ccc(-c3ccc(OC)cc3)nn2)cc1	EBI2 block 74 (no result: TAG inh) | EBI2 antag conf inactive | EBI2 agonist inactive | bGal counter inactive
Cc1ccc(NC(=O)c2ccc(OCc3c(C)noc3C)cc2)cc1C	EBI2 block 53 | EBI2 antag conf inactive | EBI2 agonist inactive | bGal counter inactive
Cn1cccc1C(=O)NC(=O)COC(=O)c1ccc(S(C)(=O)=O)c([N+](=O)[O-])c1	none
Cc1ccc(CNC(=O)/C(C#N)=C/c2ccc(C)s2)cc1	EBI2 block 50.8 | EBI2 antag conf inactive | EBI2 agonist inactive | bGal counter inactive
COc1ccc(OC)c(C2=Nn3c(nnc3-c3ccco3)SC2)c1	none (no result: TAG inh)
O=C(Nc1nc(-c2cccs2)cs1)c1ccc(S(=O)(=O)N2CCCCC2)cc1	EBI2 block 42 | EBI2 antag conf inactive | EBI2 agonist inactive | bGal counter inactive
O=C(NCc1ccc(Cl)cc1)c1ccc(S(=O)(=O)N2CCCCC2)cc1	EBI2 block 49 | EBI2 antag conf inactive | EBI2 agonist inactive | bGal counter inactive
CN(C(=O)C1CCN(S(=O)(=O)c2cccs2)CC1)c1ccccc1	none
O=C(CSc1ccc(Br)cc1)Nc1ccccc1N1CCOCC1	EBI2 block 43.0 | EBI2 antag conf inactive | EBI2 agonist inactive | bGal counter inactive
CC(=O)Nc1ccc(S(=O)(=O)N2CCC(C(=O)c3ccc(Cl)cc3)CC2)cc1	EBI2 block 53.6 (no result: TAG inh) | EBI2 antag conf inactive | EBI2 agonist inactive | bGal counter inactive
Clc1ccc(-c2cnc(Oc3ccccc3)nc2)cc1	EBI2 block 72.9 | EBI2 antag conf inactive | EBI2 agonist inactive | bGal counter inactive
CC(C)(C)NS(=O)(=O)c1ccc2[nH]c3c(c2c1)CCCCC3	EBI2 block 63 (no result: TAG inh) | EBI2 antag conf 67 | EBI2 agonist inactive | bGal counter inactive
CCCCCN1CC(=O)N2C(C)c3[nH]c4ccccc4c3C[C@H]2C1=O (some centres undefined)	none (no result: TAG inh)
O=C(NCc1ccc(Cl)cc1)C1CCC(CNc2c(N3CCCC3)c(=O)c2=O)CC1 (centres undefined)	none
O=C(c1ccccc1)C1CCN(C(=O)c2ccc(Cl)cc2)CC1	EBI2 block 86 (no result: TAG inh) | EBI2 antag conf 73 | EBI2 agonist inactive | bGal counter inactive
O=c1nc(N/N=C/c2c[nH]c3ccccc23)cn[nH]1	none
Cc1ccc(C(=O)N2CCN(Cc3ccc4c(c3)OCO4)CC2)o1	none
Cc1ccc(-c2[nH]ncc2C(=O)c2ccccc2C)c(O)c1	none (no result: TAG inh)
Cc1ccc(CNC(=O)C2CCC(CNS(=O)(=O)c3cccs3)CC2)cc1 (centres undefined)	EBI2 block 65.6 (no result: TAG inh) | EBI2 antag conf inactive | EBI2 agonist inactive | bGal counter inactive
CCOc1cc(S(=O)(=O)N2CCC(Cc3ccccc3)CC2)c(OCC)cc1-n1cnnn1	EBI2 block 45 (no result: TAG inh) | EBI2 antag conf inactive | EBI2 agonist inactive | bGal counter inactive
C#CCOCCOCCOCCNc1nc(N2CCN(C(=O)[C@H]([C@@H](C)CC)n3cc([C@@H](N)CO)nn3)CC2)nc(N2CCN(C(=O)[C@H](CCCCN)n3cc([C@@H](N)CC(C)C)nn3)CC2)n1	none (no result: TAG inh, CXCR6 inh, EBI2 block)
Cc1ccc(S(=O)(=O)N2CCN(C(=O)c3cc(=O)c4ccccc4o3)CC2)cc1	EBI2 block 46.1 | EBI2 antag conf inactive | EBI2 agonist inactive | bGal counter inactive
O=C1C=C(c2ccc3ncccc3c2)C[C@@H](c2ccc(Cl)cc2)C1	EBI2 block 87.1 | EBI2 antag conf 75.3 | EBI2 agonist inactive | bGal counter inactive
CCOC(=O)Cn1nc(-c2ccc(Cl)cc2)cc1N	none
O=C(NCc1ccc(F)cc1)C1CCN(S(=O)(=O)c2cccnc2)CC1	none (no result: TAG inh)
O=c1c(Br)c(N2CCCC2)cnn1-c1ccccc1	none (no result: TAG inh)

Screening results (PubChem)
